Assay results taken from ChEMBL document CHEMBL3853295, “Design and synthesis of novel pyrazolo[1,5-a]pyrimidine derivatives bearing nitrogen mustard moiety and evaluation of their antitumor activity in vitro and in vivo” (Eur J Med Chem, 2016).
Activity calls are given as the source filed them. The calls are words filed in the database; no cut-off is given here.

What was measured:
[1] = Cytotoxicity against human SH-SY5Y cells after 72 hrs by MTT assay; assay type: functional, cell-based
In short: (§1)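 Cells cultured in DMEM or RPMI 1640 with 10% FBS. Seeded at about 2 × 10^3 per well and grown 24 h at 37 °C, 5% CO2. Compounds added at final 0.1–1000 uM for 72 h, 5 wells per concentration. MTT added for 4 h at 37 °C, then lysis overnight. Absorbance read at 570 nm against a 650 nm reference; IC50 calculated.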

[2] = Cytotoxicity against human HepG2 cells after 72 hrs by MTT assay; assay type: functional, cell-based; details: HepG2, 72 h; in short: as §1
[3] = Cytotoxicity against human A549 cells after 72 hrs by MTT assay; assay type: functional, cell-based; details: A549, 72 h; in short: as §1
[4] = Cytotoxicity against human MCF7 cells after 72 hrs by MTT assay; assay type: functional, cell-based; details: MCF7, 72 h; in short: as §1
[5] = Cytotoxicity against human DU145 cells after 72 hrs by MTT assay; assay type: functional, cell-based; details: DU-145, 72 h; in short: as §1
[6] = Cytotoxicity against human GES-1 cells assessed as reduction in cell viability after 72 hrs by MTT assay; assay type: toxicity, cell-based, GES1; in short: as §1
[7] = Cell cycle arrest in human HepG2 cells assessed as accumulation at G1 phase at 1 to 3 uM after 24 hrs by propidium iodide staining-based flow cytometric analysis; assay type: functional
In short: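 HepG2 cells exposed 24 h, then trypsinized, washed in ice-cold PBS and fixed in ice-cold 70% ethanol for at least 24 h. Resuspended in 0.4 mL PBS with RNase A (1 mg/ml stock) and PI (500 ug/ml stock) for 30 min at 4 °C in the dark. Cycle distribution (G1, S, G2/M percentages) read by flow cytometry.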

HepG2 [8] = assay: Induction of apoptosis in human HepG2 cells assessed as viable cells at 2 uM after 24 hrs by Annexin V-FITC/propidium iodide staining based flow cytometric analysis analysis (reference value: 90.7 %); assay type: functional; details: HepG2, 24 h, read-out: Activity
HepG2 [9] = assay: Induction of apoptosis in human HepG2 cells assessed as early apoptotic cells at 2 uM after 24 hrs by Annexin V-FITC/propidium iodide staining based flow cytometric analysis analysis (reference value: 1.60 %); assay type: functional
HepG2 [10] = assay: Induction of apoptosis in human HepG2 cells assessed as late apoptotic cells at 2 uM after 24 hrs by Annexin V-FITC/propidium iodide staining based flow cytometric analysis analysis (reference value: 5.93 %); assay type: functional
HepG2 [11] = assay: Induction of apoptosis in human HepG2 cells assessed as necrotic cells at 2 uM after 24 hrs by Annexin V-FITC/propidium iodide staining based flow cytometric analysis analysis (reference value: 1.74 %); assay type: functional
HepG2 [12] = assay: Induction of apoptosis in human HepG2 cells assessed as viable cells at 4 uM after 24 hrs by Annexin V-FITC/propidium iodide staining based flow cytometric analysis analysis (reference value: 90.7 %); assay type: functional; details: HepG2, 24 h, read-out: Activity
HepG2 [13] = assay: Induction of apoptosis in human HepG2 cells assessed as early apoptotic cells at 4 uM after 24 hrs by Annexin V-FITC/propidium iodide staining based flow cytometric analysis analysis (reference value: 1.60 %); assay type: functional
HepG2 [14] = assay: Induction of apoptosis in human HepG2 cells assessed as late apoptotic cells at 4 uM after 24 hrs by Annexin V-FITC/propidium iodide staining based flow cytometric analysis analysis (reference value: 5.93 %); assay type: functional
HepG2 [15] = assay: Induction of apoptosis in human HepG2 cells assessed as necrotic cells at 4 uM after 24 hrs by Annexin V-FITC/propidium iodide staining based flow cytometric analysis analysis (reference value: 1.74 %); assay type: functional
HepG2 [16] = assay: Induction of apoptosis in human HepG2 cells assessed as viable cells at 6 uM after 24 hrs by Annexin V-FITC/propidium iodide staining based flow cytometric analysis analysis (reference value: 90.7 %); assay type: functional; details: HepG2, 24 h, read-out: Activity
HepG2 [17] = assay: Induction of apoptosis in human HepG2 cells assessed as early apoptotic cells at 6 uM after 24 hrs by Annexin V-FITC/propidium iodide staining based flow cytometric analysis analysis (reference value: 1.60 %); assay type: functional
HepG2 [18] = assay: Induction of apoptosis in human HepG2 cells assessed as late apoptotic cells at 6 uM after 24 hrs by Annexin V-FITC/propidium iodide staining based flow cytometric analysis analysis (reference value: 5.93 %); assay type: functional
HepG2 [19] = assay: Induction of apoptosis in human HepG2 cells assessed as necrotic cells at 6 uM after 24 hrs by Annexin V-FITC/propidium iodide staining based flow cytometric analysis analysis (reference value: 1.74 %); assay type: functional
[20] = Antitumor activity against human HepG2 cells xenografted in nude mouse assessed as tumor growth inhibition at 10 mg/kg, ip administered every day for 15 times measured from day 12 to 26; assay type: functional; design: scale not given: the % may be the effect or the level left
In short: (§2)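 Female nude mice given 5 × 10^6 HepG-2 cells subcutaneously in the left flank. Randomized, n = 5 per group. Daily i.p. injection for 15 times, with saline as vehicle control. Tumor length and width recorded every other day; volume taken as 1/2·length·width² once tumors reached 130–160 mm3. Result is tumor growth inhibition versus the saline group.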

[21] = Antitumor activity against human HepG2 cells xenografted in nude mouse assessed as tumor growth inhibition at 20 mg/kg, ip administered every day for 15 times measured from day 12 to 26; assay type: functional; design: scale not given: the % may be the effect or the level left; in short: as §2
Mus musculus [22] = assay: Toxicity in nude mouse xenografted with human HepG2 cells assessed as body weight change at 10 mg/kg, ip administered every day for 15 times measured from day 12 to 26; assay type: organism-based; details: in vivo
In short: (§3)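 Same subcutaneous HepG-2 xenograft in female nude mice (5 × 10^6 cells, left flank). n = 5 per group, daily i.p. dosing for 15 times, saline control. Body weight of each mouse recorded every other day during therapy and followed after treatment stopped. Treated versus untreated compared by p value over days 12–26.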

Mus musculus [23] = assay: Toxicity in nude mouse xenografted with human HepG2 cells assessed as body weight change at 20 mg/kg, ip administered every day for 15 times measured from day 12 to 26; assay type: organism-based; details: in vivo; in short: as §3
Mus musculus [24] = assay: Toxicity in nude mouse xenografted with human HepG2 cells assessed as body weight change at 10 and 20 mg/kg, ip administered every day for 15 days and measured treatment cessation; assay type: organism-based; details: in vivo, 360 h; in short: as §3

Structure (SMILES): N#Cc1cnn2c(Nc3ccc(N(CCCl)CCCl)cc3)cc(CN3CCC(N4CCCCC4)CC3)nc12
- IC50 [1]: 6.02 µM
- IC50 [2]: 0.21 µM
- IC50 [3]: 6.13 µM
- IC50 [4]: 8.31 µM
- IC50 [5]: 6.82 µM
- IC50 at 72 h [6]: 9.54 µM
- Activity [7]: Active
- viability at 2 µM (HepG2 [8]): 81.8%
- Activity (HepG2 [9]): 2.87%
- Activity (HepG2 [10]): 11.9%
- Activity (HepG2 [11]): 3.39%
- viability at 4 µM (HepG2 [12]): 73.2%
- Activity (HepG2 [13]): 3.78%
- Activity (HepG2 [14]): 18%
- Activity (HepG2 [15]): 5.08%
- viability at 6 µM (HepG2 [16]): 57.3%
- Activity (HepG2 [17]): 5.56%
- Activity (HepG2 [18]): 29.5%
- Activity (HepG2 [19]): 7.69%
- Activity [20]: 43.88%
- Activity [21]: 58.26%
- Activity (Mus musculus [22]): 7.15%
- Activity (Mus musculus [23]): 9.21%
- Activity (Mus musculus [24]): Non-Toxic

Structure (SMILES): O=P1(N(CCCl)CCCl)NCCCO1 (stereo not drawn) [CYCLOPHOSPHAMIDE ANHYDROUS]
- Activity [20]: 42.11%
- Activity [21]: 51.48%
- Activity (Mus musculus [22]): 7.04%
- Activity (Mus musculus [23]): 10.63%
